Assay results reported in ChEMBL document CHEMBL4513216, “Probing the Open Global Health Chemical Diversity Library for Multistage-Active Starting Points for Next-Generation Antimalarials” (ACS Infect Dis, 2020).

Experiment: Toxicity liver stage against HepG2, at 10uM
Format: cell-based
Set-up: test concentration 10 uM, cell line HepG2-A16-CD81EGFP
Details: human, HepG2-A16-CD81EGFP cells; read-out: INHIBITION
Method in brief: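 Uninfected HepG2-A16-CD81EGFP cells, 3 × 10^3 per well, 1536-well, plated on prespotted compound at 10 μM final, parasite-free screening media added to match infected plates; puromycin 10 μM positive, DMSO 0.5% negative; run in parallel with 48 h PbLuc assay at 37 °C, 5% CO2; viability by CellTiter-Glo luminescence, normalized to controls.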

Point of comparison: `O=C(NCc1nccn1CCc1ccccc1)NCC1(O)CCC1`, cytotoxicity at 10 µM -2.97%. Against it:
- CCc1ncc2c(n1)CN(Cc1cccc3c1OCCO3)CC2 — lower, -8.42%
- COc1cc(S(=O)(=O)N2CCCc3ccccc32)cc(C(=O)O)c1OC — higher, 1.8%
- CN(CC(=O)N1CCCC1Cn1cccn1)c1cnccn1 (centres undefined) — lower, -5.1%
- CCOCCCNC(=O)NCc1c(C)nn(C)c1C — lower, -5.28%
- Cc1nccc(C2CN(S(=O)(=O)N(C)C)C2)n1 — lower, -5.44%
- CNC(=O)[C@@]12CCO[C@@H]1CCN(S(=O)(=O)c1cccnc1)C2 — lower, -3.3%
- CC(=O)N1CCN(C(=O)C(C)OCC(F)(F)F)CC1 (centres undefined) — lower, -10.8%
- CCN1CCOC(CNCc2cccc(OCc3ccccn3)c2)C1 (centres undefined) — lower, -13.4%
- O=C(c1ccccc1)N1CCC2(CCCN2c2ncccn2)CC1 — lower, -127%
- CN(CC(=O)N1CCN(c2ccccn2)CC1)c1ccc(Cl)cn1 — higher, -2.3%
- CN(C)C(CNC(=O)c1nc(N2CCOCC2)ncc1Cl)c1ccco1 (centres undefined) — higher, 7.96%
- COCCNC(=O)CSCc1nc(O)c2cc(C(C)C)sc2n1 — lower, -3.46%
- CC(Cc1cccs1)NC(=O)CCn1cccn1 (centres undefined) — lower, -14.7%
- NCc1ccc(N2CCN(c3ncccn3)CC2)c(F)c1 — lower, -50.8%
- CSCC(=O)N1CCC(Oc2cccc(C)c2)CC1 — higher, 1.98%
- COc1ccc(-c2nc(CN3CCCC3Cn3cccn3)no2)cc1 (centres undefined) — higher, -1.89%
- CC(=O)N1CCC2(CCN(C(=O)c3ccc(C)c(C(F)(F)F)c3)CC2)C1 — higher, 3.73%
- Cc1cc(C(F)(F)F)n2nc(C3CCCN3C3CCSCC3)cc2n1 (centres undefined) — higher, 1.77%
- CC(O)CCn1ccc2[nH]c(=O)c(C#N)cc2c1=O (centres undefined) — higher, 5.66%
- CN1CCCC(CCC(=O)N2CCc3onc(C(=O)N(C)C)c3C2)C1 (centres undefined) — lower, -11%
- Cc1ccc(-c2cc(C(F)(F)F)nc(N3CCOCC3)n2)s1 — higher, 0.452%
- COc1cc(N2CCN(Cc3ccc(C)o3)C(CCO)C2)nc(N)n1 (centres undefined) — higher, 2.8%
- CN(C)CC(C)(C)CN1CCC(c2ccnc(-c3cccc(O)c3)c2)C1 (centres undefined) — higher, 3.36%
- Cc1cc(C)n(C2CN(Cc3noc(C4CC4)n3)C2)n1 — higher, 0.738%
- Cc1cccc(CN2C[C@@H](NC(=O)C3CCC3)[C@H]3COC[C@H]32)n1 — higher, 4.83%
- CN1CC[C@H](c2nnc(Cc3c[nH]c4ccccc34)o2)C1 — higher, 4.84%
- CNCC1CCC(c2cc(CN(C)S(=O)(=O)N(C)C)n(C)n2)CC1 (centres undefined) — higher, -1.33%
- CS(=O)(=O)N[C@H]1CN(C(=O)CCc2ccco2)C[C@@H]1C1CC1 — higher, 2.7%
- COc1cccc(CNC(Cc2cccs2)c2nc(C)c(C)s2)c1OC (centres undefined) — lower, -12.9%
- CCn1nc2c(cc1=O)CN(Cc1nc(C)c(C)o1)CC2 — lower, -3.59%
- CCOC(C)C(=O)Nc1ccnn1-c1ccccc1C (centres undefined) — lower, -7.89%
- CCN(CC1CCCCO1)C(=O)CCNC(=O)c1ccccc1F (centres undefined) — lower, -42.9%
- CO[C@@H]1CCN(C(=O)Cc2cccc(F)c2)[C@H]1Cc1cccnc1 — lower, -4.89%
- COc1ccc(C(C)NC(=O)NCCNc2ccccn2)c(OC)c1 (centres undefined) — higher, 0.00455%
- CC(=O)N1CCN(c2ccc(Cl)nn2)C(=O)C1 — higher, 6.69%
- CCN1CCCn2c(nc(CNC(=O)c3ccsc3)cc2=O)C1 — higher, 1.16%
- Cc1nn(C)c(C)c1CCC(=O)OCC(=O)N1CCc2sccc2C1 — higher, 0.927%
- CNc1nc2cn(CCc3ccc(F)cc3)c(=O)c-2c[nH]1 — higher, 7.55%
- Cc1ccc(OC2CCN(S(=O)(=O)N(C)C)CC2)nc1 — higher, 7.68%
- Cc1cccc(CO[C@@H]2CC[C@H]3[C@H]2OCCN3Cc2nccs2)n1 — higher, 5.2%
- c1cc(CNCc2ccnc(N3CCOCC3)c2)c2c(c1)OCO2 — higher, 2.75%
- Cc1ncc(-c2ccnc(N3CCCCC3)n2)c(=O)[nH]1 — higher, 7.53%
- Cn1ccnc1COc1ccc(NC(=O)C2CCCO2)cc1 (centres undefined) — lower, -14.9%
- Cc1ccc(C(=O)N2C[C@@H](OCc3cccnc3)[C@H]3OCCC[C@@H]32)o1 — higher, -2.52%
- CN(C)CCN1CCOCC2(C1)CN(Cc1ccco1)CCO2 (centres undefined) — lower, -111%
- COC(=O)c1ccc(N2CCN(C(=O)CCCc3cn[nH]c3)CC2)cc1 — lower, -4.32%
- CC(C)Cc1nc(CN2CCCC2Cn2cncn2)no1 (centres undefined) — lower, -8.66%
- Cc1nccn1C1CCCN(C(=O)c2ccc3nnc(C)n3c2)C1 (centres undefined) — higher, 2.01%
- OC(CN1CCOCC1)c1cc(Cl)ccc1Cl (centres undefined) — higher, -1.57%
- Cn1ccc(C(=O)N2C[C@@H]3CN(CC4CC4)CCO[C@@H]3C2)n1 — higher, 14.9%
- COC(=O)c1cc(CN2CCN(c3nc(C)cnc3C)CC2)ccc1O — higher, 0.171%
- Nc1cccnc1N1CCC(O)CC1 — higher, 2.3%
- COc1c(C2CCCN2C(=O)c2c(C)noc2C)c(C)nn1C (centres undefined) — higher, 0.471%
- Cc1ccccc1CC(C)(C)NC(=O)COc1cccc(C(N)=O)c1 — higher, 20.4%
- Cc1c(C(=O)O)cnn1-c1ccc(-c2nc(C(C)(C)C)no2)cn1 — higher, 7.19%
- O=C(CNC(=O)c1c(F)cccc1Cl)Nc1ccc(F)cn1 — higher, 8.46%
- Cn1cc(CN2C[C@@H]3COC[C@]3(CNC(=O)c3ccsc3)C2)cn1 — higher, -0.0273%
- Cc1cc(F)ccc1-c1ccccc1CC1CNCCNC1=O (centres undefined) — higher, 5.08%
- CSCC(=O)NC(Cc1ccc(C)cc1)c1ccccn1 (centres undefined) — higher, 1.23%
- COc1cc(NCc2ncc[nH]2)ccc1Br — higher, 11.2%
- Cc1ccsc1C(=O)N1CCc2ncc(CN(C)C)n2CC1 — lower, -101%
- CC(NC(=O)N(C)Cc1ccsc1)c1nncn1C (centres undefined) — lower, -4.02%
- COCCN1CCC2(CCN(C(=O)c3ccc(F)cc3)CC2)C1=O — higher, 2.85%
- O=C(CN1CCc2cncnc2C1)NC(C1CC1)C1CC1 — lower, -5.42%
- O=C(c1ccccn1)N1CC(S(=O)(=O)c2ccc(Cl)cc2)C1 — lower, -12%
- O=C(C1=CCCC1)N1CCC[C@]2(C[C@@H](OCc3ccncc3)CO2)C1 — lower, -6.5%
- Cc1cc(C)n(CCCN(C)Cc2cn[nH]c2-c2ccc(F)cc2)n1 — higher, 2.09%
- C[C@H]1C[C@H]2CN(C(=O)c3ccncn3)CC[C@@H]2O1 — higher, 4.93%
- Cc1ccc(OCCN(C)C(C)c2cccc(S(N)(=O)=O)c2)cc1 (centres undefined) — lower, -29.3%
- Cc1cc(C)c(CNC(=O)NCC2COc3ccccc3C2)c(=O)[nH]1 (centres undefined) — higher, 8.51%
- CN1CC[C@H]2[C@H](C[C@@H](Cn3cncn3)N2c2nccs2)C1 — lower, -144%
- Cc1c(S(=O)(=O)NCC(C)C)cnn1C — higher, 4.54%
- Cc1nn(C)c(C)c1CC(=O)NCc1cccnc1OC1CCCC1 — higher, -0.527%
- CC(O)(CNC(=O)NCCc1ccc2c(c1)CCO2)c1ccsc1 (centres undefined) — higher, 7.4%
- COc1cc(CN(C)C(=O)NCC(=O)NC(C)C)ccc1SC — lower, -15.5%
- Cc1ccc(C(N)c2cccc(S(C)(=O)=O)c2)c(C)c1 (centres undefined) — lower, -6.44%
- O=C(c1[nH]nc(C2CC2)c1Cl)N1CCN(C2CC2)CC1 — lower, -5.58%
- Cc1nc(CN2Cc3nccn3CC(CN3CCOCC3)C2)cs1 (centres undefined) — higher, 0.951%
- Cc1ccc(C(C(=O)NC(C)(C)CN2CCCC2)N(C)C)cc1 (centres undefined) — lower, -6.93%
- CN(C)S(=O)(=O)N1CC[C@]2(O)CCN(Cc3cccc(F)c3)C[C@@H]2C1 — lower, -5.16%
- CC(C)(CNC(=O)C1CCCN1S(C)(=O)=O)N1CCOCC1 (centres undefined) — higher, 2.72%
- CC(=O)Nc1ccc(C(=O)N2CCSCC2c2ccc(C)o2)cc1 (centres undefined) — higher, 11.4%
- Cc1cc(C)n(C2CCCN(C(=O)c3cccc4[nH]ncc34)C2)n1 (centres undefined) — higher, 6.22%
- CN1C(=O)COc2ccc(C(=O)Cn3cnc4ccccc4c3=O)cc21 — higher, -0.894%
- COCC1CN(C(=O)c2ccoc2C)Cc2nccn2C1 (centres undefined) — higher, 6.1%
- Cc1csc(C(C)(C)NCC(=O)N(C)Cc2ccc(C)o2)n1 — higher, -1.12%
- O=C(NC1CCN(c2ncccc2F)C1)c1cccc(-n2ccnc2)c1 (centres undefined) — higher, 9.49%
- CC(C)NC(=O)[C@@H]1CC[C@@H]2[C@@H](CCN2Cc2cn(C)c3ccccc23)O1 — higher, 9.49%
- CCS(=O)(=O)c1ccc(NCc2csc(C(C)C)n2)cc1 — higher, 8.73%
- CC(c1nccs1)N(C)Cc1ccc(CCC(C)(C)O)cc1 (centres undefined) — higher, 2.55%
- CS(=O)(=O)c1cc(Cl)cnc1C1CCN(C(=O)C2CCOCC2)CC1 — higher, 4.07%
- CN(C)C(=O)Cn1cc(C(=O)NCCc2ccc(Cl)cc2Cl)nn1 — higher, -2.35%
- Cc1cc(C2CCCN(C(=O)CCc3cscn3)C2)n[nH]1 (centres undefined) — higher, -0.939%
- CN(C)C(=O)[C@@H]1CCO[C@@H]2CCN(Cc3ccccc3)C[C@@H]21 — lower, -12.1%
- COC(=O)CC(C1=Cc2ccccc2OC1)c1oc(C)cc(=O)c1O (centres undefined) — lower, -8.51%
- CC(C)C(=O)N1CCOC2(COCCN(c3ncccn3)C2)C1 (centres undefined) — lower, -114%
- CC(C)(C)n1cc(C2=CCN(CCNC(=O)c3ccccc3)CC2)cn1 — higher, -0.262%
- COC(=O)COc1nc(CC(C)C)c2c(c1C#N)CCCC2 — higher, 21.5%
- COc1ccccc1CN(CC1CCCO1)C(=O)c1ccc(F)cn1 (centres undefined) — lower, -3.85%
- O=C(NCCCn1cccn1)C1CCC(=O)N(CC2CCCCC2)C1 (centres undefined) — higher, -0.312%
- Cc1nnc(CNC(=O)[C@@H]2C[C@H](NC(=O)C(C)(C)C)CN2C)[nH]1 — higher, 1.76%
- Cc1c(-c2cc(C(=O)N3CCc4ncc(Cl)cc4C3)on2)cnn1C — lower, -3.07%
- COCC(=O)N1CC[C@@H]2CN(Cc3ccccc3)S(=O)(=O)[C@@H]2CC1 — higher, -0.733%
- Cc1ccc(-n2nc(C)cc2N)nn1 — higher, 16%
- Cc1c(C(=O)N2CCNC(=O)C2)sc2nc[nH]c(=O)c12 — higher, 0.709%
- CNC(=O)[C@@]12CCO[C@@H]1CCN(S(=O)(=O)c1ccccc1)C2 — lower, -74.8%
- O=C(Cn1cc(Cl)cn1)NCCN1CCC(O)(c2ccc(F)cc2)CC1 — higher, 3.41%
- O=C(Nc1ccc(Cl)cc1)c1nn(C2CCS(=O)(=O)C2)c2c1CCCC2 (centres undefined) — higher, 2.96%
